Entries after “also recorded” stand apart in the source; their conditions may differ. Where no end group is shown, it is not given here.

For series [1], the system named is myosin-X MyTH4–FERM cassette / microtubules. In words: Competition microtubule co-sedimentation of MyTH4–FERM cassette. The class given is binding, human. The settings on record: Myo-X 4 μM; integrin β5 peptide 0, 4, 20 and 40 μM; three independent measurements.
The subject of series [2] is myosin-X MyTH4–FERM cassette. In words: Pull-down with GST-fused integrin β5 cytoplasmic tail. The settings on record: GST-fused integrin β5 (743–799), Myo-X 10 μM. In kind it is binding, human. The method, boiled down: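 MyTH4–FERM cassette (10 μM) was pulled down on glutathione-Sepharose at 4°C by GST-fused human integrin β5 cytoplasmic tail (743–799), with DCC P3 peptide at 0, 10, 50 or 100 μM. Eluates were run on SDS–PAGE. Bound cassette was expressed relative to the no-DCC sample, from three independent measurements.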

The subject of series [3] is myosin-X MyTH4–FERM cassette. Description: Pull-down with GST-fused C-terminal tail peptides of α- and β-tubulins. In kind it is binding, human. Particulars: SDS–PAGE. The method, boiled down:
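Purified MyTH4–FERM cassette was mixed with GST-fused α1A-tubulin (399–451) or β2B-tubulin (390–445) tail peptide in 20 mM Tris–HCl pH 8.0, 50 mM NaCl, 1 mM DTT at 4°C for 30 min. Glutathione-Sepharose was then added for 10 min at 4°C, with five washes. Elution used 20 mM glutathione in 50 mM Tris–HCl pH 8.0 with 150 mM NaCl, then SDS–PAGE.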

The subject of series [4] is C-terminal acidic tail peptide of β2B-tubulin. In words: Pull-down of wild-type and mutated MyTH4–FERM cassettes with GST-tubulin tail. In kind it is binding. The settings on record: SDS–PAGE. An outline of the steps: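 Human myosin-X MyTH4–FERM cassette (wild type or site-directed mutants) was expressed in E. coli BL21Star(DE3) at 20°C with 0.1 mM IPTG. It was Ni-NTA purified, then His-tag cleaved with HRV3C, then run over cation exchange and gel filtration. GST bait was human DCC 1390–1447 or β2B-tubulin 390–445. Cassette and bait were mixed with glutathione-Sepharose at 4°C, washed, and eluates resolved by SDS–PAGE.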

Series [5] is described as follows: Analytical ultracentrifugation. The class given is physicochemical. Particulars: AUC, mono-modal peak. The method, boiled down: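 Sedimentation velocity at 20°C and 25 000 r.p.m. Purified protein was in 20 mM Tris (pH 8.5), 150 mM NaCl and 5 mM DTT, at 1 mg/ml (14 μM). Sedimentation data were fitted to obtain the species distribution.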
Series [6] deals with myosin-X MyTH4–FERM cassette. Description: Gel filtration and AUC of cassette–DCC P3 complex. In kind it is binding, human. Particulars: through the MyTH4–FERM cassette.
The subject of a further series is DCC. The settings on record: yeast two-hybrid; ref Zhu et al, 2007; cited from earlier work.
A further series deals with microtubules. Particulars: ref Weber et al, 2004; cited from earlier work.

Consider “integrin β5 cytoplasmic peptide: integrin β5 cytoplasmic tail (residues 743–799) ({GST}-KLLVTIHDRREFAKFQSERSRARYEMASNPLYRKPISTHTVDFTFNKFNKSYNGTVD; not fully specified)”, for which the “interference with microtubule binding by integrin β5” value in series [1] was “interfere with microtubule binding”. Besides, the “binding of integrin β5 cytoplasmic peptide” value in series [2] is listed as “showed binding”.

B1: MyTH4–FERM cassette (protein)
chain: TRWSSAIQNVTDTKAPIDTPTQQLIQDIKENCLNSDVVEQIYKRNPILRYTHHPLHSPLLPLPYGDINLNLLKDKGYTTLQDEAIKIFNSLQQLESMSDPIPIIQGILQTGHDLRPLRDELYCQLIKQTNKVPHPGSVGNLYSWQILTCLSCTFLPSRGILKYLKFHLKRIREQFPGSEMEKYALFTYESLKKTKCREFVPSRDEIEALIHRQEMTSTVYCHGGGSCKITINSHTTAGEVVEKLIRGLAMEDSRNMFALFEYNGHVDKAIESRTVVADVLAKFEKLAATSEVGDLPWKFYFKLYCFLDTDNVPKDSVEFAFMFEQAHEAVIHGHHPAPEENLQVLAALRLQYLQGDYTLHAAIPPLEEVYSLQRLKARISQSTKTFSFRTGSVVRQKVEEEQMLDMWIKEEVSSARASIIDKWRKFQGMNQEQAMAKYMALIKEWPGYGSTLFDVECKEGGFPQELWLGVSADAVSVYKRGEGRPLEVFQYEHILSFGAPLANTYKIVVDERELLFETSEVVDVAKLMKAYISMIVKKRYSTTRSASSQGSSR
modifications: left off: His6, N-terminal, cleaved
With B1, the “binding to α- and β-tubulin acidic tails” value in series [3] is “binds both α- and β-tubulin acidic tails”. Moreover, the “binding to β2B-tubulin C-terminal tail peptide” value in series [4] was “shows binding”. Further, the “association state in solution” value in series [5] is recorded as “monomer”. In addition, in series [6], the “cargo-mediated dimerization of myosin-X” value was “no cargo-mediated dimerization was observed”. The “DCC binding in two-hybrid assay” value in the series with DCC was “sufficient for DCC and neogenin binding; also recorded: full DCC-binding affinity”. Moreover, the microtubule association result with microtubules is given as “sufficient to confer microtubule association”.

These data come from PMC3155308 (The EMBO Journal, 2011).
